Data published in ChEMBL document CHEMBL3785029, “Synthesis and Characterization of Fatty Acid Conjugates of Niacin and Salicylic Acid” (J Med Chem, 2016).

Key:
[1] = Cmax in Sprague-Dawley rat at 300 mg/kg, po measured up to 24 hrs post dose; format: ADME, organism-based; set-up: dose 300 mg/kg, route oral; details: in vivo
How it was run: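 Single oral dose of 300 mg/kg to Sprague Dawley rats. Plasma collected at 0, 0.5, 1, 2, 4, 8 and 24 hr. Analytes were the parent, the salicylate-linker and linker-DHA metabolites, salicylic acid and salicyluric acid; Cmax and AUClast derived.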

[2] = tested on: Brain; assay: Drug metabolism in Sprague-Dawley rat brain assessed as salicyluric acid formation at 300 mg/kg, po administered for 7 days measured 4 hrs post dose on day 7; format: ADME, organism-based; details: in vivo
How it was run: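 Male Sprague Dawley rats, groups of 4, dosed orally at 300 mg/kg once daily for 14 days. Animals killed on days 1, 3, 7 and 14, with plasma, brain, epididymal fat, liver and muscle taken 4 hr after dosing. Parent, salicylic acid and salicyluric acid were measured.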

[3] = Drug metabolism in Sprague-Dawley rat epididymal fat assessed as salicylic acid formation at 300 mg/kg, po administered for 14 days followed by 7 day washout cycle measured on day 21; format: ADME, organism-based, Epididymal fat pad; details: in vivo
[4] = tested on: Plasma; assay: Drug metabolism in Sprague-Dawley rat plasma assessed as nicotinuric acid levels at 100 mg/kg, po administered as single dose after 6 hrs by LC/MS/MS analysis; format: ADME, organism-based; details: in vivo
How it was run: (§1)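 Single oral dose to Sprague Dawley rats; plasma collected at 0.25, 0.5, 1, 2, 4 and 6 hr; analytes in plasma quantified by LC/MS/MS.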

[5] = tested on: Plasma; assay: Drug metabolism in Sprague-Dawley rat plasma assessed as niacin formation at 300 mg/kg, qd administered through oral gavage for 7 days measured 2 hrs post last dose by LC/MS/MS analysis; format: ADME, organism-based; details: in vivo, BLD = below limit of detection
[6] = tested on: Intestine; assay: Drug metabolism in Sprague-Dawley rat intestine assessed as niacin formation at 300 mg/kg, qd administered through oral gavage for 7 days measured 2 hrs post last dose by LC/MS/MS analysis; format: ADME, organism-based; details: in vivo
[7] = tested on: Liver; assay: Drug metabolism in Sprague-Dawley rat liver assessed as nicotinuric acid formation at 300 mg/kg, qd administered through oral gavage for 7 days measured 2 hrs post last dose by LC/MS/MS analysis; format: ADME, organism-based; details: in vivo
[8] = tested on: Liver; assay: Drug metabolism in Sprague-Dawley rat liver assessed as niacin linker metabolite N-(2-aminoethyl)nicotinamide formation at 300 mg/kg, qd administered through oral gavage for 7 days measured 2 hrs post last dose by LC/MS/MS analysis; format: ADME, organism-based; details: in vivo
[9] = tested on: Intestine; assay: Drug metabolism in Sprague-Dawley rat intestine assessed as niacin linker metabolite N-(2-aminoethyl)nicotinamide formation at 300 mg/kg, qd administered through oral gavage for 7 days measured 2 hrs post last dose by LC/MS/MS analysis; format: ADME, organism-based; details: in vivo
[10] = tested on: Plasma; assay: Drug metabolism in Sprague-Dawley rat plasma assessed as linker EPA metabolite (5Z,8Z,11Z,14Z,17Z)-N-(2-aminoethyl)icosa-5,8,11,14,17-pentaenamide formation at 300 mg/kg, qd administered through oral gavage for 7 days measured 2 hrs post last dose by LC/MS/MS analysis; format: ADME, organism-based; details: in vivo
[11] = biological target: T1, Fatty-acid amide hydrolase 1 (Homo sapiens, UniProt O00519); assay: Drug metabolism assessed as human recombinant N-terminal FLAG/C-terminal His-tagged FAAH1 (32 to 579 residues)-mediated compound hydrolysis by measuring release of EPA at 25 uM by LC/MS-MS analysis; format: ADME; details: TDE = time-dependent effect
T1 sequence (O00519 whole entry): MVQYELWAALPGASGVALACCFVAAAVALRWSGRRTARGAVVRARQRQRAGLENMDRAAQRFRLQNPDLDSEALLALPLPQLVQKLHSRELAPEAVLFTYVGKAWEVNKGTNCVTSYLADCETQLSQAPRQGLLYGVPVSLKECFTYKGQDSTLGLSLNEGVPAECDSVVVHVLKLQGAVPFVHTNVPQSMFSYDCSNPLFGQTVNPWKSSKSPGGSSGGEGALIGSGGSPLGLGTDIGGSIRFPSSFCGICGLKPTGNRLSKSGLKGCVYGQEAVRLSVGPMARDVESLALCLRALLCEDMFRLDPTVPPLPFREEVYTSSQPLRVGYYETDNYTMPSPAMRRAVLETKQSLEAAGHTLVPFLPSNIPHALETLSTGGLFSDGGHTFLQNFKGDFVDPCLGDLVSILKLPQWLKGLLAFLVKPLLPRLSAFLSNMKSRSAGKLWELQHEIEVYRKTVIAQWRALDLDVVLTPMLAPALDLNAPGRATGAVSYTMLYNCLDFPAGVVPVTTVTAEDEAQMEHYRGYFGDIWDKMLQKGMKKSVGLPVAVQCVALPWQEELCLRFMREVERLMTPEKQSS

[12] = biological target: T1, Fatty-acid amide hydrolase 1; assay: Drug metabolism assessed as human recombinant N-terminal FLAG/C-terminal His-tagged FAAH1 (32 to 579 residues)-mediated compound hydrolysis by measuring release of EPA at 25 uM after 2 hrs by LC/MS-MS analysis in presence of PF-3845; format: ADME
[13] = biological target: T1, Fatty-acid amide hydrolase 1; assay: Drug metabolism in human HepG2 cells assessed as FAAH-mediated compound hydrolysis by measuring level of EPA at 50 uM by LC/MS-MS analysis; format: ADME, cell-based; details: hepg2, 50 µM, TDE = time-dependent effect
[14] = tested on: Rattus norvegicus; assay: AUClast in Sprague-Dawley rat assessed as nicotinuric acid at 100 mg/kg, po administered as single dose measured up to 6 hrs post dose by LC/MS/MS analysis; format: ADME, organism-based; set-up: dose 100 mg/kg, time < 6 hr, route oral; details: in vivo; how it was run: as §1

Row | Cmax [1] [ng/mL] | Drug metabolism [2] [ng/g] | Drug metabolism [3] | Structure (SMILES) | Drug metabolism [4] [ng/mL] | Drug metabolism [5] | Drug metabolism [6] [ng/g] | Drug metabolism [7] [ng/g] | Drug metabolism [8] [ng/g] | Drug metabolism [9] [ng/g] | Drug metabolism [10] [ng/mL] | Drug metabolism [11] | Drug metabolism [12] | Drug metabolism [13] | AUClast [14] [ng·h/mL]
1 | 477 | 114.43 | metabolite_notdetected | CC/C=C\C/C=C\C/C=C\C/C=C\C/C=C\C/C=C\CCC(=O)NCCNC(=O)c1ccccc1O [EDASALONEXENT] | – | – | – | – | – | – | – | – | – | – | –
2 | – | – | – | CC/C=C\C/C=C\C/C=C\C/C=C\C/C=C\CCCC(=O)NCCNC(=O)c1cccnc1 | > 200 | BLD | 279 | 1356 | 10910 | 23899 | 1.1 | tde | metabolite_notdetected | tde | 3484
